Experimental data taken from ChEMBL document CHEMBL5113474, “Triazole-substituted phenylboronic acids as tunable lead inhibitors of KPC-2 antibiotic resistance” (Eur J Med Chem, 2022).
Converted amounts (≈) assume the structure as drawn. Each block holds one compound with its values, some of them ahead of it. The source made the active and inactive calls. No cut-off for these calls is given here.

What was measured:
[1] = Inhibition of beta-lactamase KPC-2 (unknown origin); design: species or system Bacteria
[2] = Inhibition of beta-lactamase SHV-12 (unknown origin); design: species or system Bacteria
[3] = Inhibition of beta-lactamase PDC-3 (unknown origin); design: species or system Bacteria
[4] = Inhibition of beta-lactamase P99 (unknown origin); design: species or system Bacteria
[5] = system: Escherichia coli; type: functional, BL21 (DE3); settings: time 16-18 hrs
[6] = system: Bacteria; assay: Inhibition of bacterial beta-lactamase KPC-2 expressed in Escherichia coli BL21 (DE3) using nitrocefin as substrate at 1 uM by spectrophotometric analysis relative to control
In short: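 Purified recombinant KPC-2 tested against the chromogenic β-lactam nitrocefin at 1 µM inhibitor. Hydrolysis was followed as the rise in absorbance at 482 nm (ε482 = 17,400 M-1 cm-1). Activity is expressed as percent inhibition relative to an uninhibited control.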

[7] = Inhibition of bacterial beta-lactamase KPC-2 expressed in Escherichia coli BL21 (DE3) using nitrocefin as substrate assessed as inhibition constant by Cheng-Prusoff equation analysis; design: species or system Bacteria
[8] = system: Escherichia coli; assay: Antibacterial activity against Escherichia coli NCTC10418; type: functional
[9] = system: Escherichia coli; assay: microbe, parasite or virus in culture; type: functional; settings: BL21 (DE3), dose 50 µg/ml, time 16-20 hrs
[10] = system: Escherichia coli; assay: microbe, parasite or virus in culture; type: functional; settings: BL21 (DE3), dose 50 µg/ml, time 16-20 hrs; remark: listed apart in the source
[11] = system: Escherichia coli; assay: microbe, parasite or virus in culture; type: functional; settings: BL21 (DE3), dose 5 µg/ml, time 16-20 hrs
[12] = system: Escherichia coli; assay: microbe, parasite or virus in culture; type: functional; settings: BL21 (DE3), dose 5 µg/ml, time 16-20 hrs; remark: listed apart in the source
[13] = system: Escherichia coli; assay: Potentiation of cefotaxime induced antibacterial activity against Escherichia coli expressing CMY-4/TEM-1 assessed as cefotaxime MIC at 5 ug/ml incubated for 16 to 20 hrs by microdilution method; type: functional; settings: dose 5 µg/ml, time 16-20 hrs
In short: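 Cefotaxime MIC re-measured with the boronic acid inhibitor held at a fixed 5 μg/mL, lowered from an earlier 50 μg/ml fixed-dose combination; MICs interpreted against CLSI susceptibility categories.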

[14] = Cytotoxicity against HEK293 cells assessed as cell viability at 5 to 50 ug/ml incubated for 24 hrs by MTT assay relative to control; settings: human, at 5 to 50 µg/mL
[15] = Cytotoxicity against HEK293 cells assessed as cell viability at 5 to 50 ug/ml incubated for 24 hrs in presence of cefotaxime by MTT assay relative to control; settings: human, at 5 to 50 µg/mL
[16] = physchem; settings: 0.1 M phosphate buffer, pH 4.3
[17] = Inhibition of beta-lactamase CTX-M (unknown origin); design: species or system Bacteria
[18] = system: Escherichia coli; assay: Antibacterial activity against Escherichia coli expressing CMY-4/TEM-1 assessed as bacterial growth inhibition at 0.06 to 64 ug/ml incubated for 16 to 20 hrs by microdilution method; type: functional, organism-based; settings: dose 0.06-64 µg/ml, time lower […], time upper 20.0 hrs
[19] = system: Proteus mirabilis; assay: Antibacterial activity against Proteus mirabilis producing CTX-M-14/CMY-2 assessed as bacterial growth inhibition incubated for 16 to 20 hrs by microdilution method; type: functional; settings: time 16-20 hrs
[20] = system: Klebsiella pneumoniae; assay: Antibacterial activity against Klebsiella pneumoniae harboring OXA-48 assessed as bacterial growth inhibition incubated for 16 to 20 hrs by microdilution method; type: functional; settings: time 16-20 hrs
[21] = Inhibition of class C […]beta-lactamase AmpC (unknown origin); design: species or system Bacteria
[22] = physchem; settings: 0.1 M phosphate buffer
[23] = Inhibition of beta-lactamase TEM-1 (unknown origin); design: species or system Bacteria
[24] = Inhibition of Metallo-beta-lactamase VIM-1 (unknown origin); design: species or system Bacteria
[25] = Inhibition of beta-lactamase OXA (unknown origin); design: species or system Bacteria
[26] = Solubility of the compound at 0.1 mM in 0.1 M phosphate buffer; type: physicochemical; settings: 100 µM

IC50 [1]: 0.04 µM
IC50 [2]: 0.14 µM
Ki [3]: 0.008 µM
Ki [4]: 0.014 µM
SMILES: O=C(Cc1cccs1)N[C@@H](Cn1cc(-c2cccc(C(=O)O)c2)nn1)B(O)O

inhibition [6]: 21%
Ki [7]: 1.84 µM
MIC [8]: > 64 mg/L
MIC [9]: ≤ 0.06 mg/L
MIC [10]: ≤ 0.06 mg/L
MIC [11]: ≤ 0.06 mg/L
MIC [12]: 4 mg/L (≈ 13 µM)
MIC [13]: 0.12 mg/L
pKa at 100 µM [16]: 6.27
SMILES: OB(O)c1cc(-n2cc(-c3ccsc3)nn2)c(F)cc1F
inhibition zone (IZ) [5]: 28.8 mm
viability at 24 h [14]: > 80%
viability at 24 h [15]: > 80%

Ki [17]: 0.004 µM
SMILES: CC(C)(O/N=C(/C(=O)NCB(O)O)c1cnc(N)s1)C(=O)O

SMILES: C[C@@H](O)[C@H]1C(=O)N2C(C(=O)O)=C(S[C@@H]3CN[C@H](C(=O)N(C)C)C3)[C@H](C)[C@H]12 [MEROPENEM]
Activity [18]: Active
MIC [19]: 0.25 mg/L (≈ 0.652 µM)
MIC [20]: 0.5 mg/L (≈ 1.3 µM)

Ki [21]: 0.001 µM
IC50 [1]: 0.06 µM
IC50 [2]: 0.04 µM
SMILES: O=C(Cc1cccs1)N[C@H](B(O)O)c1cccc(C(=O)O)c1

pKa at 100 µM [16]: 6.03
pKa [22]: 6
SMILES: O=[N+]([O-])c1ccc(F)c(B(O)O)c1
inhibition zone (IZ) [5]: 30.5 mm

IC50 [21]: 0.068 µM
IC50 [23]: 0.0026 µM
IC50 [24]: 1 µM
IC50 [25]: 0.22 µM
SMILES: O=C(O)c1cccc2c1OB(O)C(NC(=O)C1CCCCC1)C2 (stereo not drawn)

IC50 [21]: 0.27 µM
IC50 [23]: 0.0081 µM
IC50 [24]: 0.061 µM
IC50 [25]: 2 µM
SMILES: NCc1ccc(C(=O)NC2Cc3cccc(C(=O)O)c3OB2O)cc1 (stereo not drawn)

Ki [7]: 5.9 µM
solubility [26]: Insoluble
SMILES: OB(O)c1cc(-n2cc(-c3ccsc3)nn2)cc(F)c1F
inhibition zone (IZ) [5]: 19.8 mm

SMILES: CO/N=C(\C(=O)N[C@@H]1C(=O)N2C(C(=O)O)=C(COC(C)=O)CS[C@H]12)c1csc(N)n1 [CEFOTAXIME]
MIC [20]: 2 mg/L (≈ 4.39 µM)
